Assay results reported in ChEMBL document CHEMBL3352487, “Synthesis, antibacterial activity, and biological evaluation of formyl hydroxyamino derivatives as novel potent peptide deformylase inhibitors against drug-resistant bacteria” (Eur J Med Chem, 2014).
In brackets after ≈: the same amount, converted by molar mass.

How the values were obtained:
[1] = test system: Escherichia coli; experiment: Antimicrobial activity against Escherichia coli isolate 2 after 24 hrs by broth microdilution method; type: functional; details: isolate 2, 24 h
Procedure, shortened: (§1)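 Broth microdilution following NCCLS M7-A4; ATCC strains and clinical isolates from a provincial hospital.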

[2] = test system: Escherichia coli; experiment: Antimicrobial activity against Escherichia coli isolate 1 after 24 hrs by broth microdilution method; type: functional; details: isolate 1, 24 h; procedure, shortened: as §1
[3] = test system: Staphylococcus aureus; experiment: Antimicrobial activity against Staphylococcus aureus ATCC 33591 in septicemia mouse model assessed as mortality of host at 20 mg/kg administered intragastrically measured after 14 days relative to control; type: functional; details: ATCC 33591, po, 336 h, route intragastric
Procedure, shortened: (§2)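 Septicemia model: outbred mice inoculated i.p. with a 90–100% lethal dose (5 × 10^6 CFU/mL) in 0.5 mL brain heart infusion broth with 5% mucin. Drug in 20% DMSO given intragastrically after infection at 5, 10 or 20 mg/kg, 0.1 mL. Six mice per dose; cumulative mortality over 14 days; ED50 derived.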

[4] = test system: Staphylococcus epidermidis; experiment: Antimicrobial activity against Staphylococcus epidermidis after 24 hrs by broth microdilution method; type: functional; procedure, shortened: as §1
[5] = test system: Staphylococcus aureus; experiment: Antimicrobial activity against Staphylococcus aureus ATCC 33591 in septicemia mouse model administered intragastrically measured after 14 days; type: functional; details: ATCC 33591, po, 336 h
[6] = test system: Staphylococcus aureus; experiment: Antimicrobial activity against Staphylococcus aureus ATCC 33591 in septicemia mouse model assessed as mortality of host at 5 mg/kg administered intragastrically measured after 14 days relative to control; type: functional; details: ATCC 33591, po, 336 h, route intragastric; procedure, shortened: as §2
[7] = test system: Staphylococcus aureus; experiment: Antimicrobial activity against Staphylococcus aureus ATCC 33591 in septicemia mouse model assessed as mortality of host at 10 mg/kg administered intragastrically measured after 14 days relative to control; type: functional; details: ATCC 33591, po, 336 h, route intragastric; procedure, shortened: as §2
[8] = test system: Staphylococcus aureus; experiment: Antimicrobial activity against Staphylococcus aureus WCUH29 after 24 hrs by broth microdilution method; type: functional; details: WCUH29, 24 h; procedure, shortened: as §1
[9] = test system: Staphylococcus aureus; experiment: Antimicrobial activity against methicillin-susceptible Staphylococcus aureus after 24 hrs by broth microdilution method; type: functional; procedure, shortened: as §1
[10] = test system: Moraxella catarrhalis; experiment: Antimicrobial activity against Moraxella catarrhalis 1502 after 24 hrs by broth microdilution method; type: functional; details: Moraxella catarrhalis, 1502, 24 h; procedure, shortened: as §1
[11] = test system: Escherichia coli; experiment: Antimicrobial activity against Escherichia coli isolate 3 after 24 hrs by broth microdilution method; type: functional; details: isolate 3, 24 h; procedure, shortened: as §1
[12] = Half life in Sprague-Dawley rat at 25 mg/kg, po; type: ADME, organism-based; parameters: dose 25 mg/kg, route oral; details: in vivo
[13] = AUC (0 to infinity) in Sprague-Dawley rat at 25 mg/kg, po; type: ADME, organism-based; parameters: dose 25 mg/kg, route oral, time infinity; details: plasma
[14] = test system: Streptococcus pyogenes; experiment: Antimicrobial activity against Streptococcus pyogenes 1307006P after 24 hrs by broth microdilution method; type: functional; procedure, shortened: as §1
[15] = test system: Streptococcus pneumoniae; experiment: Antimicrobial activity against Streptococcus pneumoniae ERY2 after 24 hrs by broth microdilution method; type: functional; details: ERY2, 24 h; procedure, shortened: as §1
[16] = test system: Haemophilus influenzae; experiment: Antimicrobial activity against Haemophilus influenzae Q1 after 24 hrs by broth microdilution method; type: functional; details: Q1, 24 h; procedure, shortened: as §1
[17] = test system: Streptococcus pyogenes; experiment: Antimicrobial activity against Streptococcus pyogenes 1308007P after 24 hrs by broth microdilution method; type: functional; procedure, shortened: as §1
[18] = test system: Streptococcus pneumoniae; experiment: Antimicrobial activity against Streptococcus pneumoniae 1629 after 24 hrs by broth microdilution method; type: functional; details: Streptococcus pneumoniae, 1629, 24 h; procedure, shortened: as §1
[19] = AUC (0 to t) in Sprague-Dawley rat at 25 mg/kg, po; type: ADME, organism-based; parameters: dose 25 mg/kg, route oral; details: plasma
[20] = Clearance in Sprague-Dawley rat at 5 mg/kg, iv; type: ADME, organism-based; parameters: dose 5 mg/kg, route intravenous; details: in vivo
[21] = test system: Enterococcus faecium; experiment: Antimicrobial activity against Enterococcus faecium X7501 after 24 hrs by broth microdilution method; type: functional; details: X7501, 24 h; procedure, shortened: as §1
[22] = Fraction unbound in CD1 mouse plasma at 2 uM by equilibrium dialysis; type: ADME, cell-free
Procedure, shortened: (§3)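 Pooled CD-1 mouse plasma spiked to 2 µM final, equilibrium dialysis in triplicate against 100 mM PBS pH 7.4, 4 h at 37 °C with rotation; matrix-matched samples acetonitrile-precipitated, LC-MS/MS with internal standards. Unbound = free/total ×100; recovery = (free+total)/pre-dialysis ×100.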

[23] = Oral bioavailability in Sprague-Dawley rat at 25 mg/kg; type: ADME, organism-based; details: in vivo
[24] = test system: Staphylococcus aureus; experiment: Antimicrobial activity against Staphylococcus aureus after 24 hrs by broth microdilution method; type: functional; procedure, shortened: as §1
[25] = AUC (0 to infinity) in Sprague-Dawley rat at 5 mg/kg, iv; type: ADME, organism-based; parameters: time infinity, dose 5 mg/kg, route intravenous; details: plasma
[26] = test system: Haemophilus influenzae; experiment: Antimicrobial activity against AcrA-deficient Haemophilus influenzae H128 after 24 hrs by broth microdilution method; type: functional; details: H128, 24 h; procedure, shortened: as §1
[27] = AUC (0 to t) in Sprague-Dawley rat at 5 mg/kg, iv; type: ADME, organism-based; parameters: dose 5 mg/kg, route intravenous; details: plasma
[28] = test system: Staphylococcus aureus; experiment: Antimicrobial activity against methicillin-resistant Staphylococcus aureus after 24 hrs by broth microdilution method; type: functional
Procedure, shortened: (§4)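 Broth microdilution following NCCLS M7-A4, using ATCC strains and clinical isolates from a provincial hospital.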

[29] = biological target: T1, hERG (KCNH2) (Homo sapiens, UniProt Q12809); experiment: Inhibition of human ERG at 1 uM
[30] = biological target: T1, hERG (KCNH2); experiment: Inhibition of human ERG at 10 uM
[31] = Mean residence time (0 to t) in Sprague-Dawley rat at 25 mg/kg, po; type: ADME, organism-based; parameters: dose 25 mg/kg, route oral; details: in vivo
[32] = Cmax in Sprague-Dawley rat at 25 mg/kg, po; type: ADME, organism-based; parameters: dose 25 mg/kg, route oral; details: in vivo
[33] = test system: Haemophilus influenzae; experiment: Antimicrobial activity against Haemophilus influenzae H128 after 24 hrs by broth microdilution method; type: functional; details: H128, 24 h; procedure, shortened: as §1
[34] = test system: Streptococcus pneumoniae; experiment: Antimicrobial activity against Streptococcus pneumoniae N1387 after 24 hrs by broth microdilution method; type: functional; details: N1387, 24 h; procedure, shortened: as §1
[35] = Drug recovery in CD1 mouse plasma at 2 uM by equilibrium dialysis; type: ADME, cell-free; details: read-out: Drug recovery; procedure, shortened: as §3
[36] = test system: Enterococcus faecalis; experiment: Antimicrobial activity against Enterococcus faecalis Isolate 1 after 24 hrs by broth microdilution method; type: functional; details: Isolate 1, 24 h; procedure, shortened: as §1
[37] = Half life in Sprague-Dawley rat at 5 mg/kg, iv; type: ADME, organism-based; parameters: dose 5 mg/kg, route intravenous; details: in vivo
[38] = Mean residence time (0 to t) in Sprague-Dawley rat at 5 mg/kg, iv; type: ADME, organism-based; parameters: dose 5 mg/kg, route intravenous; details: in vivo
[39] = Tmax in Sprague-Dawley rat at 25 mg/kg, po; type: ADME, organism-based; parameters: dose 25 mg/kg, route oral; details: in vivo
[40] = Protein binding in CD1 mouse plasma at 2 uM by equilibrium dialysis; type: ADME, cell-free; details: read-out: PPB (converted)
[41] = test system: Staphylococcus aureus; experiment: Antimicrobial activity against Staphylococcus aureus OXFORD after 24 hrs by broth microdilution method; type: functional; procedure, shortened: as §4
[42] = Volume of distribution at steady state in Sprague-Dawley rat at 5 mg/kg, iv; type: ADME, organism-based; parameters: dose 5 mg/kg, route intravenous; details: in vivo, read-out: Vdss

T1 sequence (Q12809 whole entry): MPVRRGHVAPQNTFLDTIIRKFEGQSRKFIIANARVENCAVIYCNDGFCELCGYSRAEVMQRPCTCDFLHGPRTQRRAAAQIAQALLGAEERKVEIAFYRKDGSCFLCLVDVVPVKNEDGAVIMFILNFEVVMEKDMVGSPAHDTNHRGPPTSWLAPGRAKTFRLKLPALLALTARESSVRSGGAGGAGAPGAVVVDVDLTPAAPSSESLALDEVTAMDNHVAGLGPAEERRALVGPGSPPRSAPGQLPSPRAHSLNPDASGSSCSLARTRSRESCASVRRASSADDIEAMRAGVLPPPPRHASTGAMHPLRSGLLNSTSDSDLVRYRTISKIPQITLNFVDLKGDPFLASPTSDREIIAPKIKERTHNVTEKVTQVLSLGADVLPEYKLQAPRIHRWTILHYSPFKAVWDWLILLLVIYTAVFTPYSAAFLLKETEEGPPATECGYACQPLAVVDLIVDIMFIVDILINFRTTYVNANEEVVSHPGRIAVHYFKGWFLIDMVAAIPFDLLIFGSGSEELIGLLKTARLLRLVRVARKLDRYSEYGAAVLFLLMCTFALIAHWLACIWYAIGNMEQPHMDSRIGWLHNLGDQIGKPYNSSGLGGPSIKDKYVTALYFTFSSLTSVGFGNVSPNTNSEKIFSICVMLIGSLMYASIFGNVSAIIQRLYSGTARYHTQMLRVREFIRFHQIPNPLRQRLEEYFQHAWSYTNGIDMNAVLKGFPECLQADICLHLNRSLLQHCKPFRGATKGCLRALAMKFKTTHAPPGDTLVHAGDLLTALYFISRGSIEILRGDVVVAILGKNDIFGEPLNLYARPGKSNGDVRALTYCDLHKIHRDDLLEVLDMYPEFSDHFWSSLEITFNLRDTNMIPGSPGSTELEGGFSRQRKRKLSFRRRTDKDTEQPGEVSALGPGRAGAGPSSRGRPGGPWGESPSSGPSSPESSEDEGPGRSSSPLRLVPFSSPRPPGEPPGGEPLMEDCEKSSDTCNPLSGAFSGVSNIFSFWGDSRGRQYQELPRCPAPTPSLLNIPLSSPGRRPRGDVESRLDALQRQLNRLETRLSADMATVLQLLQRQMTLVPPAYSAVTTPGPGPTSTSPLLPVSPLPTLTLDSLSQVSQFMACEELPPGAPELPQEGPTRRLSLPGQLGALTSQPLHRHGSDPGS

In the case of `CC(=O)NC[C@H]1CN(c2ccc(N3CCOCC3)c(F)c2)C(=O)O1` [LINEZOLID], the MIC [1] is reported as > 64 µg/mL, the MIC [2] is reported as > 64 µg/mL and the mortality at 20 mg/kg [3] is reported as 16%. It also gave an MIC [4] of 0.5 µg/mL (≈ 1.48 µM), an ED50 [5] of 11.9 mg/kg and a mortality at 5 mg/kg [6] of 83%. It also gave a mortality at 10 mg/kg [7] of 66%.
Molecule `C=C1C[C@@H](C(=O)Nc2ncc(C)s2)N(C(=O)[C@H](CCCC)CN(O)C=O)C1` has an MIC [1] of 32 µg/mL (≈ 81.1 µM), an MIC [8] of 0.125 µg/mL (≈ 0.317 µM) and an MIC [9] of 0.5 µg/mL (≈ 1.27 µM). For the same molecule, the MIC [10] was ≤ 0.06 µg/mL, the MIC [11] was 64 µg/mL (≈ 162 µM) and the half-life [12] was 3.02 h. The AUC(0-inf) [13] was 58300 ng·h/mL, the MIC [14] was 2 µg/mL (≈ 5.07 µM) and the MIC [15] was 2 µg/mL (≈ 5.07 µM). The MIC [2] was 64 µg/mL (≈ 162 µM), the MIC [16] was 4 µg/mL (≈ 10.1 µM) and the mortality at 20 mg/kg [3] was 50%. The MIC [17] was 2 µg/mL (≈ 5.07 µM), the MIC [4] was 0.0625 µg/mL (≈ 0.158 µM) and the MIC [18] was 2 µg/mL (≈ 5.07 µM). For the same molecule, the AUC(0-t) [19] was 58100 ng·h/mL, the clearance [20] was 4.83 mL/min/kg and the MIC [21] was 2 µg/mL (≈ 5.07 µM). The fraction unbound at 2 µM [22] was 0.01, the bioavailability [23] was 58.9% and the MIC [24] was 0.25 µg/mL (≈ 0.634 µM). For the same molecule, the AUC(0-inf) [25] was 19800 ng·h/mL, the MIC [26] was ≤ 0.06 µg/mL and the AUC(0-t) [27] was 19800 ng·h/mL. The MIC [28] was 0.0312 µg/mL (≈ 0.0791 µM), the inhibition at 1 µM [29] was -0.35% and the inhibition at 10 µM [30] was -2.98%. It also gave an MRT last [31] of 3.41 h, an ED50 [5] of 19.6 mg/kg and a Cmax [32] of 15700 ng/mL. For the same molecule, the mortality at 5 mg/kg [6] was 83%, the MIC [33] was 4 µg/mL (≈ 10.1 µM) and the MIC [34] was 1 µg/mL (≈ 2.53 µM). It also gave a recovery at 2 µM [35] of 93.7%, an MIC [36] of 4 µg/mL (≈ 10.1 µM) and a half-life [37] of 3.21 h. It also gave an MRT last [38] of 2.03 h, a Tmax [39] of 0.688 h and a mortality at 10 mg/kg [7] of 66%. The fraction unbound at 2 µM [40] was 0.01, the MIC [41] was 0.5 µg/mL (≈ 1.27 µM) and the Vd [42] was 0.571 L/kg.
